Source: ChEMBL document CHEMBL2384906, “Biological activity, design, synthesis and structure activity relationship of some novel derivatives of curcumin containing sulfonamides” (Eur J Med Chem, 2013)
Converted amounts (≈) assume the structure as drawn. The source made the active and inactive calls. The rule behind the calls is not given here.

Tests used:
Pseudomonas aeruginosa [1] = test: Antimicrobial activity against Pseudomonas aeruginosa ATCC 15499 after 24 hrs by broth micro serial dilution method; format: functional; details: ATCC 15499, 24 h
In short: (§1)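 This was broth microdilution in autoclaved Mueller-Hinton broth. 150 µL of compound per well was serially diluted […], and 50 µL of test organism was added. Plates were incubated 24 h at 37 °C and optical density was read.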

Salmonella typhi [2] = test: Antimicrobial activity against Salmonella typhi ATCC 23564 assessed as diameter of inhibition zone at 20 uM after 24 hrs by Kirby -Baur disc diffusion method; format: functional; details: Salmonella enterica subsp. enterica serovar Typhi
Bacillus cereus [3] = test: Antimicrobial activity against Bacillus cereus MTCC 7350 assessed as diameter of inhibition zone at 80 uM after 24 hrs by Kirby -Baur disc diffusion method; format: functional
In short: (§2)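 Kirby-Bauer disc diffusion was used. Acetone stocks (160 µM) were serially doubled down to 80, 40 and 20 µM. 4 µL of each went onto 5 mm sterile paper discs, which were dried 30 min at 50 °C. Inoculum was 1.5 × 10⁸ CFU/mL diluted to 3 × 10² CFU/mL, and 50 µL was spread on Mueller-Hinton agar. After 24 h at 37 °C the inhibition-zone diameter was measured. Ciprofloxacin served as positive control.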

Curvularia lunata [4] = test: Antifungal activity against Curvularia lunata MTCC 581 assessed as zone of inhibition at 40 uM after 48 hrs by disc diffusion method; format: functional; details: MTCC 581, 48 h, read-out: IZ
In short: (§3)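 Spores from 4-day potato dextrose agar cultures, suspended in sterile water at 1.5 × 10⁵ CFU/mL. 0.2 mL was spread on potato dextrose agar. 5 mm filter-paper discs soaked with test compound were laid on the lawn. Incubation was 48 h at 28 °C, then the inhibition zone was measured in mm. Fluconazole was the positive control and acetone the negative control.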

Pseudomonas aeruginosa [5] = test: Antimicrobial activity against Pseudomonas aeruginosa ATCC 15499 assessed as diameter of inhibition zone at 40 uM after 24 hrs by Kirby -Baur disc diffusion method; format: functional; in short: as §2
Curvularia lunata [6] = test: Antifungal activity against Curvularia lunata MTCC 581 assessed as zone of inhibition at 20 uM after 48 hrs by disc diffusion method; format: functional; in short: as §3
Aspergillus flavus [7] = test: Antifungal activity against Aspergillus flavus MTCC 1021 after 48 hrs; format: functional; details: MTCC 1021, 48 h
Trichoderma viride [8] = test: Antifungal activity against Trichoderma viride MTCC 1107 assessed as zone of inhibition at 40 uM after 48 hrs by disc diffusion method; format: functional; details: MTCC 1107, 48 h, read-out: IZ; in short: as §3
Aspergillus flavus [9] = test: Antifungal activity against Aspergillus flavus MTCC 1021 assessed as zone of inhibition at 40 uM after 48 hrs by disc diffusion method; format: functional; details: MTCC 1021, 48 h, read-out: IZ; in short: as §3
Pseudomonas aeruginosa [10] = test: Antimicrobial activity against Pseudomonas aeruginosa ATCC 15499 assessed as diameter of inhibition zone at 20 uM after 24 hrs by Kirby -Baur disc diffusion method; format: functional; in short: as §2
Curvularia lunata [11] = test: Antifungal activity against Curvularia lunata MTCC 581 assessed as zone of inhibition at 80 uM after 48 hrs by disc diffusion method; format: functional; details: MTCC 581, 48 h, read-out: IZ; in short: as §3
Aspergillus flavus [12] = test: Antifungal activity against Aspergillus flavus MTCC 1021 assessed as zone of inhibition at 80 uM after 48 hrs by disc diffusion method; format: functional; details: MTCC 1021, 48 h, read-out: IZ; in short: as §3
HepG2 = test: Cytotoxicity against human HepG2 cells after 24 hrs by MTT assay; format: functional, cell-based
In short: (§4)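 The MTT assay seeded 5 × 10⁴ cells per well and grew them 24 h in RPMI 1640 with compound at 2.5–200 µM. Medium without cells was the blank and adriamycin the positive control. MTT was added for 4 h at 37 °C, formazan was solubilised, and absorbance was read at 570 nm. IC50 is the concentration that cuts viability 50% against untreated cells.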

Salmonella typhi [13] = test: Antimicrobial activity against Salmonella typhi ATCC 23564 assessed as diameter of inhibition zone at 40 uM after 24 hrs by Kirby -Baur disc diffusion method; format: functional, Salmonella enterica subsp. enterica serovar Typhi; details: Salmonella enterica, ATCC 23564, 24 h; read-out: DIZ
Aspergillus niger [14] = test: Antifungal activity against Aspergillus niger MTCC 1108 assessed as zone of inhibition at 20 uM after 48 hrs by disc diffusion method; format: functional; in short: as §3
Escherichia coli [15] = test: Antimicrobial activity against Escherichia coli ATCC 35218 assessed as diameter of inhibition zone at 20 uM after 24 hrs by Kirby -Baur disc diffusion method; format: functional; in short: as §2
Staphylococcus aureus [16] = test: Antimicrobial activity against Staphylococcus aureus ATCC 11632 assessed as diameter of inhibition zone at 80 uM after 24 hrs by Kirby -Baur disc diffusion method; format: functional; in short: as §2
Salmonella typhi [17] = test: Antimicrobial activity against Salmonella typhi ATCC 23564 after 24 hrs by broth micro serial dilution method; format: functional, Salmonella enterica subsp. enterica serovar Typhi
Trichoderma viride [18] = test: Antifungal activity against Trichoderma viride MTCC 1107 after 48 hrs; format: functional; details: MTCC 1107, 48 h
Pseudomonas aeruginosa [19] = test: Antimicrobial activity against Pseudomonas aeruginosa ATCC 15499 assessed as diameter of inhibition zone at 80 uM after 24 hrs by Kirby -Baur disc diffusion method; format: functional; in short: as §2
Trichoderma viride [20] = test: Antifungal activity against Trichoderma viride MTCC 1107 assessed as zone of inhibition at 80 uM after 48 hrs by disc diffusion method; format: functional; details: MTCC 1107, 48 h, read-out: IZ; in short: as §3
Trichoderma viride [21] = test: Antifungal activity against Trichoderma viride MTCC 1107 assessed as zone of inhibition at 20 uM after 48 hrs by disc diffusion method; format: functional; in short: as §3
Curvularia lunata [22] = test: Antifungal activity against Curvularia lunata MTCC 581 after 48 hrs; format: functional; details: MTCC 581, 48 h
QG-56 = test: Cytotoxicity against human QG56 cells after 24 hrs by MTT assay; format: functional, cell-based; in short: as §4
HeLa = test: Cytotoxicity against human HeLa cells after 24 hrs by MTT assay; format: functional, cell-based; in short: as §4
Escherichia coli [23] = test: Antimicrobial activity against Escherichia coli ATCC 35218 assessed as diameter of inhibition zone at 40 uM after 24 hrs by Kirby -Baur disc diffusion method; format: functional; details: ATCC 35218, 24 h, read-out: DIZ; in short: as §2
Mus musculus = test: Antiinflammatory activity in mouse assessed as inhibition of carrageenan-induced increase in paw volume at 200 mg/kg administered 1 hr prior to carrageenan challenge measured after 3 hrs relative to control; format: functional
In short: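 Mice were fasted 2 h and placed in groups of five. Controls received saline i.p. Phenylbutazone was given at 100 mg/kg i.p., curcumin at 200 mg/kg i.p., and derivatives at 200 mg/kg. After 1 h, 0.1 mL of 1% carrageenan in saline was injected subplantar into the right hind paw. Paw volume was followed by plethysmometer for 3 h, and % inhibition was calculated as (Vc − Vt)/Vc × 100.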

Salmonella typhi [24] = test: Antimicrobial activity against Salmonella typhi ATCC 23564 assessed as diameter of inhibition zone at 80 uM after 24 hrs by Kirby -Baur disc diffusion method; format: functional, Salmonella enterica subsp. enterica serovar Typhi
Bacillus cereus [25] = test: Antimicrobial activity against Bacillus cereus MTCC 7350 after 24 hrs by broth micro serial dilution method; format: functional; in short: as §1
Escherichia coli [26] = test: Antimicrobial activity against Escherichia coli ATCC 35218 assessed as diameter of inhibition zone at 80 uM after 24 hrs by Kirby -Baur disc diffusion method; format: functional; in short: as §2
Staphylococcus aureus [27] = test: Antimicrobial activity against Staphylococcus aureus ATCC 11632 after 24 hrs by broth micro serial dilution method; format: functional; in short: as §1
HCT-116 = test: Cytotoxicity against human HCT116 cells after 24 hrs by MTT assay; format: functional, cell-based; in short: as §4
Aspergillus niger [28] = test: Antifungal activity against Aspergillus niger MTCC 1108 assessed as zone of inhibition at 80 uM after 48 hrs by disc diffusion method; format: functional; details: MTCC 1108, 48 h, read-out: IZ; in short: as §3
Escherichia coli [29] = test: Antimicrobial activity against Escherichia coli ATCC 35218 after 24 hrs by broth micro serial dilution method; format: functional; details: ATCC 35218, 24 h; in short: as §1
Aspergillus niger [30] = test: Antifungal activity against Aspergillus niger MTCC 1108 assessed as zone of inhibition at 40 uM after 48 hrs by disc diffusion method; format: functional; in short: as §3
Aspergillus niger [31] = test: Antifungal activity against Aspergillus niger MTCC 1108 after 48 hrs; format: functional; details: MTCC 1108, 48 h
Aspergillus flavus [32] = test: Antifungal activity against Aspergillus flavus MTCC 1021 assessed as zone of inhibition at 20 uM after 48 hrs by disc diffusion method; format: functional; in short: as §3
[33] = Salmonella enterica subsp. enterica serovar Typhi

Structure (SMILES) | MIC (Pseudomonas aeruginosa [1]) | diameter of the inhibition zone (DIZ) (Bacillus cereus [3]) | zone of inhibition at 40 µM (Curvularia lunata [4]) | MIC (Aspergillus flavus [7]) | zone of inhibition at 40 µM (Trichoderma viride [8]) | zone of inhibition at 40 µM (Aspergillus flavus [9]) | zone of inhibition at 80 µM (Curvularia lunata [11]) | zone of inhibition at 80 µM (Aspergillus flavus [12]) | IC50 (HepG2) | diameter of the inhibition zone (DIZ) (Staphylococcus aureus [16]) | MIC (Trichoderma viride [18]) | zone of inhibition at 80 µM (Trichoderma viride [20]) | MIC (Curvularia lunata [22]) | IC50 (QG-56) | IC50 (HeLa) | inhibition in vivo at 200 mg/kg (Mus musculus) | MIC (Bacillus cereus [25]) | MIC (Staphylococcus aureus [27]) | IC50 (HCT-116) | zone of inhibition at 80 µM (Aspergillus niger [28]) | other results
COc1cc(/C=C/C(=O)C(/N=N/c2ccc(S(N)(=O)=O)cc2)=C(O)/C=C/c2ccc(O)c(OC)c2)ccc1O | > 80 µM | inactive | 10 mm | > 80 µM | 10 mm | 9 mm | 11 mm | 11 mm | Not Active | inactive | > 80 µM | 11 mm | > 80 µM | Not Active | > 100 µM | 16.1% | inactive | inactive | Not Active | 10 mm | diameter of the inhibition zone (DIZ) (Salmonella typhi [2]): inactive; diameter of the inhibition zone (DIZ) (Pseudomonas aeruginosa [5]): inactive; inhibition zone (IZ) (Curvularia lunata [6]): inactive; diameter of the inhibition zone (DIZ) (Pseudomonas aeruginosa [10]): inactive; zone of inhibition at 40 µM (Salmonella typhi [13]): 9 mm; inhibition zone (IZ) (Aspergillus niger [14]): inactive; diameter of the inhibition zone (DIZ) (Escherichia coli [15]): inactive; MIC (Salmonella typhi [17]; Salmonella enterica, ATCC 23564, 24 h): > 80 µM; zone of inhibition at 80 µM (Pseudomonas aeruginosa [19]; ATCC 15499, 24 h, read-out: DIZ): 9 mm; inhibition zone (IZ) (Trichoderma viride [21]): inactive; zone of inhibition at 40 µM (Escherichia coli [23]): 9 mm; zone of inhibition at 80 µM (Salmonella typhi [24]; Salmonella enterica, ATCC 23564, 24 h, read-out: DIZ): 11 mm; zone of inhibition at 80 µM (Escherichia coli [26]; ATCC 35218, 24 h, read-out: DIZ): 12 mm; MIC (Escherichia coli [29]): > 80 µM; inhibition zone (IZ) (Aspergillus niger [30]): inactive; MIC (Aspergillus niger [31]): > 80 µM; inhibition zone (IZ) (Aspergillus flavus [32]): inactive
COc1cc(/C=C/C(=O)C(/N=N/c2ccc(S(=O)(=O)Nc3ccccn3)cc2)=C(O)/C=C/c2ccc(O)c(OC)c2)ccc1O | > 80 µM | inactive | 13 mm | 40 µM (≈ 25.1 µg/mL) | 13 mm | 12 mm | 17 mm | 13 mm | Not Active | inactive | 40 µM (≈ 25.1 µg/mL) | 17 mm | 40 µM (≈ 25.1 µg/mL) | Not Active | 100 µM | 9.6% | inactive | inactive | Not Active | 14 mm | zone of inhibition at 20 µM (Curvularia lunata [6]; MTCC 581, 48 h, read-out: IZ): 10 mm; zone of inhibition at 20 µM (Aspergillus niger [14]; MTCC 1108, 48 h, read-out: IZ): 9 mm; MIC (Salmonella typhi [17]; [33]): inactive; diameter of the inhibition zone (DIZ) (Pseudomonas aeruginosa [19]): inactive; zone of inhibition at 20 µM (Trichoderma viride [21]; MTCC 1107, 48 h, read-out: IZ): 10 mm; diameter of the inhibition zone (DIZ) (Salmonella typhi [24]; [33]): inactive; diameter of the inhibition zone (DIZ) (Escherichia coli [26]): inactive; MIC (Escherichia coli [29]): > 80 µM; zone of inhibition at 40 µM (Aspergillus niger [30]; MTCC 1108, 48 h, read-out: IZ): 11 mm; MIC (Aspergillus niger [31]): 40 µM (≈ 25.1 µg/mL); zone of inhibition at 20 µM (Aspergillus flavus [32]; MTCC 1021, 48 h, read-out: IZ): 9 mm
